In ChEMBL document CHEMBL4513216, “Probing the Open Global Health Chemical Diversity Library for Multistage-Active Starting Points for Next-Generation Antimalarials” (ACS Infect Dis, 2020):

Experiment: Toxicity liver stage against HepG2, at 10uM
Format: cell-based
Design: test concentration 10 uM, cell line HepG2-A16-CD81EGFP
Conditions: human, HepG2-A16-CD81EGFP cells; read-out: INHIBITION
Summary of the method: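 Uninfected HepG2-A16-CD81EGFP cells, 3 × 10^3 per well, 1536-well, plated on prespotted compound at 10 μM final, parasite-free screening media added to match infected plates; puromycin 10 μM positive, DMSO 0.5% negative; run in parallel with 48 h PbLuc assay at 37 °C, 5% CO2; viability by CellTiter-Glo luminescence, normalized to controls.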

Row | Compound | cytotoxicity at 10 µM [%]
1 | CCc1cc(NCCCNS(C)(=O)=O)nc(-c2ccncc2)n1 | 3.62
2 | Cc1c(Br)cnn1CC(=O)Nc1ccon1 | 10.8
3 | CCCNC(=O)Cn1cc(OC)c(=O)cc1CSc1nc(C)cc(C)n1 | 4.46
4 | CN1CCOC(C(=O)N2CCOC3(CCCC3)C2)C1 (stereo unspecified) | 7.28
5 | O=C(NC[C@H]1OC[C@@H](NCc2cccs2)[C@@H]1O)N1CCOCC1 | -3.53
6 | CCc1ncc2c(n1)CN(CC(=O)N1CCc3sccc3C1)CC2 | 4.83
7 | Cc1nonc1NC(=O)C1SCCc2ccccc21 (stereo unspecified) | -3
8 | CCc1ccsc1CNC(=O)CNC(=O)C(C)(C)C | -4.08
9 | O=C(NCc1cccs1)c1[nH]nc2c1CS(=O)(=O)CC2 | 1.41
10 | Cc1cnc(C(=O)N2C[C@H]3CN(Cc4cccnc4)C[C@H]3C2)cn1 | 2.4
11 | CC(N1CCN(C(=O)NCc2cccc(C#N)c2)CC1)C(F)(F)F (stereo unspecified) | 6.31
12 | Cc1c(C(=O)O)cnn1-c1ccc(-c2nc(C3CC3)no2)cn1 | 0.88
13 | CC(=O)N1CCN(c2ccccc2CNc2ccc(C)cn2)CC1 | 11.2
14 | Cc1cc(CN2CCN(CC(O)c3ccccc3)CC2)no1 (stereo unspecified) | -14.4
15 | O=c1c2cccc(C(F)(F)F)c2ncn1C1CCNC1 (stereo unspecified) | -38.3
16 | Cn1cc(C(=O)NCC2CCN(C(=O)NCC(F)(F)F)CC2)cn1 | -3.68
17 | CC(C)(O)c1cn(C2CCN(C(=O)CCC3CCCC3)CC2)nn1 | 1.2
18 | CC(C)(C)c1cc(NC(=O)NCCc2nnc3n2CCC3)c(C#N)s1 | 14.1
19 | O=C(C1CCC1)N1CCN(Cc2ccccc2F)[C@H]2CS(=O)(=O)C[C@H]21 | 0.15
20 | Cc1ncc(CNC2CCc3nc(C(C)C)nn3C2)s1 (stereo unspecified) | 3.97
21 | Cn1nccc1CCC(=O)NC1CCCN(c2ccccn2)C1 (stereo unspecified) | 4.18
22 | CCC(NCc1ncc[nH]1)c1nc(C(F)(F)F)cs1 (stereo unspecified) | 8.02
23 | CCc1c(C(=O)NCC2CCS(=O)(=O)C2)cnn1-c1ccccc1 (stereo unspecified) | -8.22

Row | Compound | cytotoxicity at 10 µM [%]
24 | Cc1cccc(NC(=O)c2nn(C3CCS(=O)(=O)C3)c3c2CCCC3)n1 (stereo unspecified) | 10.5
25 | CC(C)C(=O)N1CCCC1C(=O)Nc1ccc(F)c(F)c1 (stereo unspecified) | -1.57
26 | OCc1ccc(Cl)c(NCc2cccnc2)c1 | 3.12
27 | Cc1ccc(-c2noc(CC[C@@H]3CCCN4CCCC[C@H]34)n2)nn1 | -4.56
28 | O=C1Nc2ccccc2/C1=C1\CCCN1 | 5.02
29 | CCN(C1CCN(C(=O)c2cccc(Cl)c2)CC1)S(C)(=O)=O | 0.209
30 | CN(CCCO)Cc1cc(Cl)ccc1OCC(O)CN1CCCCCC1 (stereo unspecified) | 2.71
31 | Cc1c(NC(C)C(C)C)cccc1C(=O)NCc1nnc(C)n1C (stereo unspecified) | 6.45
32 | CCC(O)CN(CC(=O)Nc1cc(C)no1)c1ccccc1 (stereo unspecified) | -2.59
33 | CCCS(=O)(=O)N1Cc2nccn2CC(Cn2cncn2)C1 (stereo unspecified) | -0.158
34 | CCc1ccc(S(=O)(=O)Nc2cc(C(=O)O)c(F)cc2F)s1 | -7.44
35 | CCS(=O)(=O)N1CCC2(CC1)CC[C@@]1(C(=O)N(C)C)CN(C)C[C@@H]21 | 10.4
36 | COc1ncc(CN2CCOC(Cc3cccc4ccccc34)C2)cn1 (stereo unspecified) | -3.94
37 | O=C(c1ccncc1)N1CCCn2nnc(COCCO)c2C1 | 10.5
38 | Cn1c(C(=O)N(CC(N)=O)C2CCCC2)cc(Cl)c1Cl | 9.31
39 | Cn1cc(C2CCCN2C(=O)CCCc2nc3ccccc3[nH]2)cn1 (stereo unspecified) | 2.35
40 | CCCNc1cc(-c2c[nH]nc2C2CCN(C(=O)C3CCC3)C2)ccn1 (stereo unspecified) | 82
41 | c1ccc(CCN2CCn3cc(Cn4cccn4)nc3C2)cc1 | -1.98
42 | COc1ccc(C2(C(=O)NCc3c(C)ncc4c3CCNC4)CC2)cc1 | -50.7
43 | Cc1ccc(OCc2nc(CNCCn3cccn3)cs2)cc1 | 0.979
44 | CC(=O)c1cccc(OCCCC(=O)N(C)CC(N)=O)c1 | 17.3
45 | COc1ccc(-n2nnc(C(=O)O)c2-c2ccccn2)cc1 | 13.7
46 | Cc1cccc(C)c1OCC(=O)Nc1cccn(C)c1=O | 4.08

Row | Compound | cytotoxicity at 10 µM [%]
47 | O=C(NCc1nnc2n1CCC2)N(Cc1ccco1)C1CC1 | -6.11
48 | OC(c1cccs1)C1CCN(c2ncccn2)CC1 (stereo unspecified) | -52.5
49 | CC(C)c1ccc(OCCC(=O)N(C)CC(N)=O)cc1 | 6.77
50 | CC(=O)N1CCN([C@@H]2CCC[C@@H](NC(=O)c3cccnc3)[C@H]2O)CC1 | -0.00173
51 | CCCc1ncc(CNC2(c3ccc(Cl)cc3)CCC2)cn1 | -9.48
52 | CCN(CC)c1nc2sc(C(=O)N3CCNC(=O)C3)cc2s1 | -4.29
53 | CC(C)c1noc(-c2ccc(NCCCC3CCOC3)nc2)n1 (stereo unspecified) | -7.37
54 | O=C([C@H]1CCCO1)N1CCCC2(CCN(Cc3ccncc3)C2=O)C1 (stereo partly specified) | 11.9
55 | COc1cc(C2SC(C)=Nc3c2c(=O)[nH]n3C2CCCC2)ccc1O (stereo unspecified) | 3.54
56 | Cc1nc(-c2ccncc2)ncc1C(C)NC(=O)CN1CCCCC1 (stereo unspecified) | 1.47
57 | Cc1nc(CN2CCCC(N(C)Cc3c(C)noc3C)C2)no1 (stereo unspecified) | -0.866
58 | Cc1ccc(C(=O)N2CCCC(CNS(C)(=O)=O)C2)o1 (stereo unspecified) | -16
59 | Cc1ccsc1C(=O)N1CC(C(=O)NCC2CC2)C2(CCOCC2)C1 (stereo unspecified) | 0.955
60 | CN(C)CCOC1CC2(CCN(c3cnccn3)CC2)c2ccccc21 (stereo unspecified) | -2.69
61 | Cc1ccn2ncc(C(=O)N3CCCC(n4ccnc4C)C3)c2n1 (stereo unspecified) | -13.6
62 | O=C(NS(=O)(=O)Cc1ccc(F)cc1)C1CCOc2ccccc21 (stereo unspecified) | -3.22
63 | Cc1csc(C2CCCCN2C(=O)CCCn2cccn2)n1 (stereo unspecified) | -0.89
64 | Cc1cccc(N(C)S(=O)(=O)c2cc(C(=O)O)cs2)c1 | -6.12
65 | CN1CCCCC1c1cncc(N2CCC(O)CC2)n1 (stereo unspecified) | 2.54
66 | Cc1cc(CN(C)C(=O)Nc2ccccc2C)no1 | -8.75
67 | CN1CCN(CCOc2ccc(NC(=O)c3ccncc3)cc2)CC1 | -5.18
68 | OCC1CCCN1c1cc(NCCc2ccccn2)ncn1 (stereo unspecified) | -0.813
69 | CC(C)c1nnc2n1CCN(C(=O)c1ccc(S(C)(=O)=O)cc1)C2 | -0.252

Row | Compound | cytotoxicity at 10 µM [%]
70 | CN(C)Cc1nc(C(C)(C)NC(=O)c2cccc3ccccc23)no1 | -1.8
71 | C[C@@H]1CN(C2(C(=O)N3CCNCC3)Cc3ccccc3C2)C[C@H](C)O1 | -4.17
72 | O=C(c1ccc(-c2ccccc2)[nH]c1=O)N1CCCn2ncnc21 | 1.46
73 | Cc1nc(-c2nc(C(=O)N3CCOCC3)c3ccccn23)cn1C(C)C | 1.53
74 | CCS(=O)(=O)NC[C@]12COC[C@H]1CN(Cc1cccnc1OC)C2 | 1.97
75 | CCCN(C(=O)CN1CCN(CCO)CC1)C1=CCCCC1 | 6.45
76 | CC(O)C(=O)N1CCC(c2[nH]ncc2-c2ccccc2)CC1 (stereo unspecified) | -2
77 | CC(C)CNC(=O)N1CCC2(CCCO2)C1 (stereo unspecified) | 12.9
78 | COc1ccccc1CCN1CCCC(CN(C)Cc2ccc(C)o2)C1 (stereo unspecified) | -0.813
79 | COc1ccc(C2CCCN2c2ccc(C#N)cn2)c(OC)c1 (stereo unspecified) | -3.42
80 | CS(=O)(=O)c1ccc(OCCNCc2cccc(O)c2)cc1 | 2.21
81 | O=C(C(CNCc1cccnc1)c1ccccc1)N1CCOCC1 (stereo unspecified) | 2.49
82 | O=C(c1cnc(-c2cnccn2)s1)N1CCCC(n2cccn2)C1 (stereo unspecified) | -9.04
83 | CCN1CC(C(=O)NCCOc2ccc3c(c2)OCO3)CC1=O (stereo unspecified) | -2.34
84 | CC(C)c1ocnc1C(=O)Nc1cccc(Cn2ccccc2=O)c1 | 8.15
85 | CC(C)CN(Cc1ccc(-n2cncn2)cc1)Cc1ccccn1 | 8.57
86 | CCn1cc(C(=O)NCCc2nc(-c3ccc(C)cc3)n[nH]2)c(C)n1 | 9.03
87 | O=C(NCCNc1ncccn1)N1CCCC1c1ccncc1 (stereo unspecified) | -4.65
88 | CN(CCn1cnnc1)S(=O)(=O)c1ccc(C(F)(F)F)nc1 | 6.71
89 | CC(C)n1nc(CN2CCOCC2)c2c1CN(Cc1ccsc1)C2 | -132
90 | Cc1cc(C(=O)N2CCCC2c2nnc3n2CCCCC3)on1 (stereo unspecified) | 1.68
91 | CCn1nc(C)c2ncnc(NCCCN3CCOCC3)c21 | 2.06
92 | Cc1cc(C)c(C(=O)N2CCC3(CCCNC3)C2)cc1C (stereo unspecified) | 2.52

Row | Compound | cytotoxicity at 10 µM [%]
93 | CC(C)n1cnnc1SCCN(C)c1ccccc1 | 2.96
94 | CC(C)c1ncc(Cl)c(C(=O)N2CCN(C3CCCC3)CC2)n1 | 8.69
95 | Cc1cccc(-n2cc(C(=O)N3CCn4c(C)nnc4C3)nn2)c1 | -10.1
96 | O=C(CN1CC(c2ccccc2)CC1=O)NCc1cc2n(n1)CCNC2 (stereo unspecified) | 1.05
97 | Cc1ncc2c(n1)CN(CC(O)COc1ccc(C#N)cc1)CC2 (stereo unspecified) | 7.45
98 | CC(=O)Cn1c(C)cc(=O)c2cc(F)ccc21 | -4.46
99 | CN(C)C1COC2(CCN(Cc3nccs3)CC2)C1 (stereo unspecified) | 2.02
100 | Cc1cccc(CO[C@H]2CN(c3nnc(C)s3)[C@@H]3CCCO[C@H]23)n1 | 4.47
101 | CCOCCCNC(=O)C1CCC(=O)N(CCc2ccc(Cl)cc2)C1 (stereo unspecified) | -0.591
102 | O=C(Cn1cccn1)NCC1CCCN(Cc2ccccc2)C1 (stereo unspecified) | -16.2
103 | CCOc1ccc2oc(-c3cn(C)nc3C)c(O)c(=O)c2c1 | 7.72
104 | CC(=O)Nc1cc(C2CC2)nn1-c1nc(C)c(C)c(=O)[nH]1 | -1.39
105 | CN(C(=O)C1CSCN1S(=O)(=O)c1ccc(F)cc1)C1CC1 (stereo unspecified) | 1.18
106 | COCCC(=O)N(Cc1cccnc1)CC1CCN(C2CCCC2)CC1 | -5
107 | Cn1nc(CNC(=O)C2CCN(S(C)(=O)=O)CC2)cc1C1CC1 | -2.87
108 | O=C1CC2(CCSC2)C(=O)N1Cc1coc(-c2ccc(F)cc2)n1 (stereo unspecified) | 6.88
109 | NC(=O)CC1CCN(S(=O)(=O)c2cnn(-c3ccccc3)c2)CC1 | 12
110 | O=C(NCC1CC1)Nc1cnc2cc(Cl)ccc2c1O | -0.0788
111 | Cn1ccc2cc(C(=O)NC3CCS(=O)(=O)C3)ccc21 (stereo unspecified) | 0.979
